Measurements: ChEMBL document CHEMBL1152748, “Inhibition of iNOS and COX-2 in human whole blood ex vivo and monocyte-macrophage J774 cells by a new group of aminothiopyrimidone derivatives” (Bioorg Med Chem, 2009)

Experiments:
[1] = target: T1, Prostaglandin G/H synthase 2 (Homo sapiens) (UniProt P35354); assay: Activation of COX2 in LPS-stimulated human whole blood assessed as stimulation of PGE2 production at 10 uM […]; type: tissue-based
T1 sequence (whole entry): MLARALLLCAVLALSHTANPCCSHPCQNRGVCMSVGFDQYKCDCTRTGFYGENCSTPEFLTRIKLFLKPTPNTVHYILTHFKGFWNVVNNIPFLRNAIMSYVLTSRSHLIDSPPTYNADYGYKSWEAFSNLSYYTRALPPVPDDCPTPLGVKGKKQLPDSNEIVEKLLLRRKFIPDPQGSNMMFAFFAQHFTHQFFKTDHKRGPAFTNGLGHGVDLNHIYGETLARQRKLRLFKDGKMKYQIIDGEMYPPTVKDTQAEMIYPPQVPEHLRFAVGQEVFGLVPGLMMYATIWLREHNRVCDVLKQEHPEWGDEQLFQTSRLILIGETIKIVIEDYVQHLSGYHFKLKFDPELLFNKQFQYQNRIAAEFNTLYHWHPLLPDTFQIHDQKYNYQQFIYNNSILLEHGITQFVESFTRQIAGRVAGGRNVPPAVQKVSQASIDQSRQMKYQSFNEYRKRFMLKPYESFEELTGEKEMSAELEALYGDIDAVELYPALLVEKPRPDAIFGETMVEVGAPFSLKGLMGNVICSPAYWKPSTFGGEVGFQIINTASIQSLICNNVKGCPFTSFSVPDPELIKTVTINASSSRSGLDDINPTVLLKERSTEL
Summary of the method: (§1)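 Heparinized (10 IU) whole blood from young healthy volunteers, drawn 48 h after 300 mg oral aspirin to suppress platelet COX-1. 1 ml aliquots; compound added in DMSO (final 10 µM) before LPS 10 µg/ml, 24 h at 37 °C. Plasma stored at -70 °C, PGE2 by competitive peroxidase EIA at 450 nm (range 50–6400 pg/ml). Mean ± SEM, three experiments in triplicate.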

[2] = target: T2, Prostaglandin G/H synthase 2 (Mus musculus) (UniProt Q05769); assay: Activation of COX2 in LPS-stimulated mouse J774 cells assessed as stimulation of PGE2 production by […]; type: cell-based; set-up: concentration or dose not given beside the values
T2 sequence (whole entry): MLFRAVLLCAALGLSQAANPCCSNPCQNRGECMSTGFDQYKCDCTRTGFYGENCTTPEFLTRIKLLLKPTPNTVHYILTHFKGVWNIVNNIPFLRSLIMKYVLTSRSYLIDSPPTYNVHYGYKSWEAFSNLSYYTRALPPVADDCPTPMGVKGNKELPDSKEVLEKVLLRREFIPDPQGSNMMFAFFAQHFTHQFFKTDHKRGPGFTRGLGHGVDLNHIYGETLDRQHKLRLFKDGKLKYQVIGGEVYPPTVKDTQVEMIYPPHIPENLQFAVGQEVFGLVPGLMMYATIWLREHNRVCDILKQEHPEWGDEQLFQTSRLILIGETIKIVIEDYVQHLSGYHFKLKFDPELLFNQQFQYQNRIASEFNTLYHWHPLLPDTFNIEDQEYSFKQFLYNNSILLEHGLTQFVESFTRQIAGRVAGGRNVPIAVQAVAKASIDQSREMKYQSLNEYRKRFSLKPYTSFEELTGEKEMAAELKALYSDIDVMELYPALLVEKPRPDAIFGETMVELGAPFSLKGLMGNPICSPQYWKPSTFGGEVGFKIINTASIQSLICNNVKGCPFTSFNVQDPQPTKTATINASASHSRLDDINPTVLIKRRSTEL
Summary of the method: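 Mouse J774 monocyte-macrophages in DMEM/10% FCS, plated at 2.5×10^5 cells/ml and adhered 24 h. Stimulated with LPS 5 µg/ml for 72 h with compound (10 µM, DMSO vehicle). Supernatant PGE2 by competitive peroxidase EIA at 450 nm (50–6400 pg/ml) against vehicle control. Mean ± SEM, three experiments in triplicate.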

[3] = target: T3, Nitric oxide synthase, inducible (Mus musculus) (UniProt P29477); assay: Activation of iNOS in LPS-stimulated mouse J774 cells assessed as stimulation of nitric oxide generation at 10 uM; type: cell-based
T3 sequence (whole entry): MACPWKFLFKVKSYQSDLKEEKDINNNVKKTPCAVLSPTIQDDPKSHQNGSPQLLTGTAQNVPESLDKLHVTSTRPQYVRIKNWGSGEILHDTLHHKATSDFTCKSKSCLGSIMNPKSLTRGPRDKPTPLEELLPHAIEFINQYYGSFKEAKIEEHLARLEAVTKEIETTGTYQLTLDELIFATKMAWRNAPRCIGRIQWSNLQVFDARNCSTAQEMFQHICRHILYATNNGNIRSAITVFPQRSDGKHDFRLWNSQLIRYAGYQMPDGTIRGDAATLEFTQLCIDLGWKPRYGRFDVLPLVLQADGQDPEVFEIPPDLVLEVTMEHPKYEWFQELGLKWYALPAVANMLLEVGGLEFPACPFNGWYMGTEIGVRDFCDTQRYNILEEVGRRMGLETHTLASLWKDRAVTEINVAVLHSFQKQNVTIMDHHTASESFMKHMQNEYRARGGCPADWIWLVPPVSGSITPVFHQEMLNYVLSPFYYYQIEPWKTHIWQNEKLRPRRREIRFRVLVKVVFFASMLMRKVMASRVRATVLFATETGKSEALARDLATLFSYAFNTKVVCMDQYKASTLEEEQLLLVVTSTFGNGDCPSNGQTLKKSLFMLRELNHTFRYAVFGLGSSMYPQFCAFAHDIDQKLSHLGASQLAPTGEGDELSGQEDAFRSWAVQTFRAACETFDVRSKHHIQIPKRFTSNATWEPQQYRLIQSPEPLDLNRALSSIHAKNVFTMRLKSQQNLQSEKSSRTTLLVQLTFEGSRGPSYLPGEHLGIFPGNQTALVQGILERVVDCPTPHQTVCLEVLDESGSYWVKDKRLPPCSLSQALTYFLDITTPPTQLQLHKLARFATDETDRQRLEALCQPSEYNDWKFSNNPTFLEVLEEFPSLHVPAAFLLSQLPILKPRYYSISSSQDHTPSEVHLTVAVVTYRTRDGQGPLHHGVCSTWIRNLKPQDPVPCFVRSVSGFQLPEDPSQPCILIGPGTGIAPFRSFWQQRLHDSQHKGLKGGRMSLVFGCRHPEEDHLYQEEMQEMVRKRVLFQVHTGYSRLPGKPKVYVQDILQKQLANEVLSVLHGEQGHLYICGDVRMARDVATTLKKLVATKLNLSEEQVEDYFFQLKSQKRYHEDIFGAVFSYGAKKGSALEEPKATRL
Summary of the method: (§2)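 J774 cells plated at 2.5×10^5 cells/ml, adhered 24 h, then given LPS 5 µg/ml for 72 h with compound at 10 µM (DMSO vehicle). Supernatant nitrite measured by Griess reaction, 10 min at room temperature, absorbance at 550 nm against sodium nitrite standard (detection limit 1 µM). NGMMA 500 µM served as control. Mean ± SEM, three experiments in triplicate.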

[4] = target: T3, Nitric oxide synthase, inducible (Mus musculus); assay: Inhibition of iNOS in LPS-stimulated mouse J774 cells assessed as inhibition of nitric oxide generation at 10 uM; type: cell-based; summary of the method: as §2
[5] = target: T1, Prostaglandin G/H synthase 2 (Homo sapiens); details: Blood, at 10 µM
[6] = target: T4, Prostaglandin G/H synthase 2 (Homo sapiens, UniProt P35354); assay: Inhibition of COX2 in LPS-stimulated human whole blood assessed as inhibition of PGE2 production by […]; type: tissue-based; summary of the method: as §1
T4 sequence (P35354 whole entry): T1 sequence (whole entry)

| Structure (SMILES) | Activity [1] [%] | Activity [2] [%] | Activity [3] [%] | inhibition [4] [%] | inhibition [5] [%] | IC50 [6] [µM] |
| --- | --- | --- | --- | --- | --- | --- |
| Nn1c(SC(C(=O)O)c2ccccc2)nc2ccccc2c1=O (stereo unspecified) | 21 | 30 | 5 | – | – | – |
| Cc1sc2nc(SC(C(=O)O)c3ccccc3)n(N)c(=O)c2c1C (stereo unspecified) | 205 | 346 | 11 | – | – | – |
| CC(Sc1nc2c([nH]c3ccccc32)c(=O)n1N)C(=O)O (stereo unspecified) | 28 | 180 | 35 | – | – | – |
| Nn1c(Sc2ccc([N+](=O)[O-])cc2[N+](=O)[O-])nc2sc(-c3ccccc3)cc2c1=O | – | – | – | 60 | 75 | – |
| CC(Sc1nc2c(sc3ccccc32)c(=O)n1N)C(=O)O (stereo unspecified) | 6 | 52 | 10 | – | – | – |
| Cc1ccc(-c2cc(C(F)(F)F)nn2-c2ccc(S(N)(=O)=O)cc2)cc1 | – | – | – | 96 | – | – |
| Nn1c(SC(C(=O)O)c2ccccc2)nc2ccsc2c1=O (stereo unspecified) | – | – | – | 55 | – | – |
| COc1ccc2c(c1)c(CC(=O)O)c(C)n2C(=O)c1ccc(Cl)cc1 | – | – | – | 90 | – | – |
| Nn1c(SC2CCCCC2)nc2sc(-c3ccccc3)cc2c1=O | – | – | – | 70 | 90 | – |
| CS(=O)(=O)Nn1c(Sc2ccc([N+](=O)[O-])cc2[N+](=O)[O-])nc2sc(-c3ccccc3)cc2c1=O | – | – | – | 100 | 100 | 3.4 |
| Nn1c(SC(C(=O)O)c2ccccc2)nc2ccc(Br)cc2c1=O (stereo unspecified) | – | – | – | 38 | 70 | 7 |
| CC(Sc1nc2sc(-c3ccccc3)cc2c(=O)n1N)C(=O)O (stereo unspecified) | 90 | 250 | 52 | – | – | – |
| CC(Sc1nc2ccccc2c(=O)n1N)C(=O)O (stereo unspecified) | – | – | – | 50 | 88 | 5.8 |
